CXCR6 block: inhibitors of human CXCR6 receptor | CHO-K1 PathHunter CXCR6 beta-arrestin, luminescence | AID 602244 | inhibition, % at 20 µM | O00574 | 0.36% of 360,000 active; in the data active = inhibition above about 34%, passing the limit was not always enough;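 note: antagonist mode with CXCL16 agonist at 10 nM final; 0% = 10 nM CXCL16 with DMSO and 100% = unstimulated wells without agonist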
Target sequence (O00574 whole entry, looked up): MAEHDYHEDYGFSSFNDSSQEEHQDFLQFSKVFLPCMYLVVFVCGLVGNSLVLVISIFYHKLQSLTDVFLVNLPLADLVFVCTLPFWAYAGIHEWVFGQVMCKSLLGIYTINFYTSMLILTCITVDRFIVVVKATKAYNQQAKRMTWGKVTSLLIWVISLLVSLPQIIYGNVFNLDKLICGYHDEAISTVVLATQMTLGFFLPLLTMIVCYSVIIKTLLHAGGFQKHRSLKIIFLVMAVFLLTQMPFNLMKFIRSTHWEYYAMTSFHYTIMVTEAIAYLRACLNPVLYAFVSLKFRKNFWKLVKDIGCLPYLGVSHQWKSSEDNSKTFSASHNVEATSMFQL
EBI2 antag: blocks human EBI2 receptor beta-arrestin signaling | 0.81% of 360,000 active | P32249 | inhibition, % at 5 µM | EBI2 beta-arrestin recruitment, luminescence, 7a,25-OHC stimulated; in the data active = inhibition above about 38%;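 note: enzyme fragment complementation signal reports receptor beta-arrestin coupling in cells; 0% = agonist plus DMSO wells and 100% = wells without agonist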
APJ agonist: agonists of human APJ apelin receptor. P35414. CHO-K1 APJ PathHunter beta-arrestin, luminescence; 0% DMSO wells, 100% apelin. activation, % at 20 µM. 0.11% of 330,000 active. AID 2520;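 active = activation more than six SD over the plate average, tested at 20 µM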;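 note: 0% = DMSO alone and 100% = apelin-13 at 10 nM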
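Material: CHO-K1 APJ beta-arrestin complementation cell line; Input: cell density 1000 per well; Incubation: compound stimulation 90 min at 25 °C, detection 60 min; Signal: luminescence from split beta-galactosidase complementation, Galacton Star/Emerald II substrate; Controls: DMSO-only wells as negative, 10 nM Apelin-13 as positive control.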
APJ antag: APJ receptor antagonism; AID 2521; 0.32% of 330,000 active; inhibition, % at 20 µM; P35414; CHO-K1 APJ beta-arrestin complementation, luminescence;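 active = inhibition above about 40% at 20 µM, limit read from the data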;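 note: cells challenged with 10 nM apelin-13 agonist together with compound; plate controls were apelin-13 plus DMSO wells for no effect and DMSO wells lacking apelin-13 for full effect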
m5-HT2A agonist: mouse HTR2A agonism via beta-arrestin recruitment; CHO-K1 mHTR2A beta-arrestin complementation, luminescence; percent of 30 µM serotonin response; activation, % at 7.6 µM; AID 624169; 0.66% of 360,000 active;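 active = activation above a run cutoff, the mean activation of all tested compounds plus 3 SD, cut at about 14% in these data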;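 note: 0% = plate median of compound wells and 100% = 30 µM serotonin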
CCR6 antagonist: antagonists of human CCR6 receptor; P51684; CHO-K1 CCR6 PathHunter beta-arrestin, luminescence, CCL20-stimulated; inhibition, % at 20 µM; 0.49% of 340,000 active;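 active = compounds whose inhibition of the agonist-driven luminescence signal at 20 µM reaches about 50%, limit read from the data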;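 note: cells stimulated with CCL20 at 14 nM final; plate controls were DMSO with CCL20 for no effect and DMSO without agonist for full effect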
EBI2 conf: confirmation of human EBI2 receptor antagonists | shares compounds with EBI2 antag | EBI2 beta-arrestin luminescence, 7a,25-OHC antagonism | inhibition, % at 5 µM | 29% of 2,400 active;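 active = inhibition of at least 50%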
EBI2 agonist: EBI2 agonism counter-screen; shares compounds with EBI2 antag; EBI2-expressing cells, agonist mode, luminescence, 60 min; 0% vehicle, 100% 7α,25-dihydroxycholesterol control; 2,400 tested, under 10 active; activation, % at 5 µM;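 active = activation of at least 50%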
bGal cs: inhibits E. coli beta-galactosidase, counter-screen for EBI2 antagonists; purified beta-galactosidase, luminescent Galacton Star, 15 min; inhibition, % at 5 µM; AID 652176; shares compounds with EBI2 antag; 1% of 2,400 active;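 active = replicate-average signal at least 3 plate SD below neutral wells, shown as high inhibition, flagging enzyme-inhibiting false positives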;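 note: 0% = DMSO wells with enzyme and 100% = wells lacking enzyme; higher means stronger loss of beta-gal luminescence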
Numbers without * were called inactive; · = no result shown. The list is not random: actives were taken first. Their share in the collection is about 2.1%.

SMILES	CXCR6 block	EBI2 antag	APJ agonist	APJ antag	m5-HT2A agonist	CCR6 antagonist	EBI2 conf	EBI2 agonist	bGal cs
CC1=C(C(N)=O)C(c2ccc(Cl)cc2)NC(=O)N1 (stereo unspecified)	-1	-2	-2	0	0	1	·	·	·
COc1cccc(NC(=O)Cn2c3ccc(OC)cc3c3nc4n(c(=O)c32)CCS4)c1	9	57*	3	-9	12	6	20	-1	-7
O=S(=O)(Nc1cccc2ncccc12)c1cccc(C(F)(F)F)c1	2	1	3	-7	-3	-3	·	·	·
CCCCCC(=O)Nc1ccc2ccccc2c1	-7	11	0	-5	0	15	·	·	·
COc1ccc(-n2cc(-c3ccccc3)nc2SC)cc1	-1	42*	1	20	-5	12	34	0	3
O=C(CCl)N(Cc1cc(=O)[nH]c2ccccc12)c1ccccc1	4	6	-3	15	1	-5	·	·	·
COc1ccccc1OCC(=O)NC1CCCc2ccccc21 (stereo unspecified)	9	-4	-5	8	-1	3	·	·	·
CSc1ccc(NC(=O)N2CCC(C(=O)c3ccc(F)cc3)CC2)cc1	-5	64*	-3	2	-15	9	55*	1	-2
CC(C)c1ccc(S(=O)(=O)N2CCN(C(=O)c3cc(-c4ccccc4)n[nH]3)CC2)cc1	8	75*	-3	-52	2	21	34	-1	-12
COC(=O)[C@@]12C[C@@H](CC(=O)NCCCCc3ccccc3)C(=O)N(Cc3ccc4c(c3)OCO4)C1=CCC(C)(C)C2	·	35*	·	·	0	·	10	-1	-9
NC(=O)C1CCCN(C(=O)c2ccc(Cl)c(S(=O)(=O)N3CCc4ccccc43)c2)C1 (stereo unspecified)	-9	10	-3	16	2	15	·	·	·
Brc1ccc(-c2nnc3sc(CN4CCN(c5ccccc5)CC4)cn23)cc1	-2	75*	2	-12	1	-7	39	1	8
CC(C(=O)NCCS(=O)(=O)c1ccc(Br)cc1)S(=O)(=O)c1ccc(Cl)cc1 (stereo unspecified)	5	2	-1	-1	0	-2	·	·	·
O=C(N/N=C/c1ccc(Cl)cc1Cl)c1cccc(F)c1	1	45*	-1	4	-8	8	41	2	3
C=CCNC(=S)N/N=C/c1cn(-c2ccccc2)nc1-c1ccc(OC)cc1	10	45*	2	-17	5	-18	35	1	7
O=C(NCCc1ccccc1)c1oc2ccccc2c1COc1ccccc1	12	45*	·	·	-8	23	33	2	-4
CSc1ccc(/C=C/C(=O)c2ccc(NC(C)=O)cc2)cc1	6	80*	-2	2	-5	10	40	0	6
CC(=O)NC(c1ccccc1)c1nc(-c2ccc3ccccc3c2)cs1 (stereo unspecified)	-10	9	·	·	-3	·	·	·	·
Cc1nn(-c2nc3ccccc3s2)c(N)c1-c1ccc(Cl)cc1	11	54*	-1	14	1	1	53*	0	10
COc1cc(-c2cc(C(=O)Nc3ccncc3)c3ccccc3n2)cc(OC)c1OC	-6	-29	5	-19	6	-3	·	·	·
CCC1(CC)NC(=S)NC1=S	-3	5	·	·	5	1	·	·	·
CCOc1cc(/C=N/NC(=O)COc2nc(C)cc(COC)c2C#N)ccc1O	3	62*	-2	0	1	-15	36	2	1
O=C(Nc1ccc2c(c1)OCO2)N1CCN(C/C=C/c2ccccc2)CC1	4	45*	-2	24	-3	-14	25	-1	-8
COC(=O)[C@]12CCCCC=C1N(CCc1ccc(OC)c(OC)c1)C(=O)[C@H](CC(=O)NCC13CC4CC(CC(C4)C1)C3)C2	·	27	·	·	-2	·	·	·	·
Cc1ccc(N2C(=O)C(CC(=O)Nc3cccc(F)c3)N(C3CC3)C2=O)cc1 (stereo unspecified)	1	-3	-4	2	3	-1	·	·	·
SMILES	CXCR6 block	EBI2 antag	APJ agonist	APJ antag	m5-HT2A agonist	CCR6 antagonist	EBI2 conf	EBI2 agonist	bGal cs
CCOC(=O)N1CCN(C(=O)c2cc3c(=O)[nH]c4ccccc4c3s2)CC1	-7	77*	2	-6	1	3	70*	-1	6
CC1(C(=O)Nc2cnc3ccccc3c2)CCN1C(=O)c1ccccc1CCc1ccccc1 (stereo unspecified)	8	48*	·	·	-6	·	37	0	-17
C=CCc1cccc(/C=N/NC(=O)C(=O)Nc2ccc(C)cc2)c1O	-1	4	2	-4	2	14	·	·	·
CC(NC(=O)C(=O)NCCc1c[nH]c2ccccc12)c1ccccc1 (stereo unspecified)	14	61*	1	5	8	-1	34	1	7
C[C@@H](C(=O)NC1CCN(Cc2ccccc2)CC1)N1C(=O)N2CCc3c([nH]c4ccccc34)[C@@]2(C)C1=O	-4	-4	5	1	-8	-1	·	·	·
CCc1sc(C(=O)N2CCN(c3ncccn3)CC2)cc1Br	-6	9	-1	14	-3	-3	·	·	·
Cc1ccccc1Oc1ncnc2oc(-c3ccccc3)cc12	-12	65*	-4	10	-4	2	38	-2	-9
CC(C)n1c(O)c(/C=C2\C=Nc3ccccc32)sc1=Nc1ccccc1	-4	57*	1	10	5	6	26	0	-13
Cc1ccc(/C=C/C(=O)OCC(=O)NC(=O)NCc2ccccc2)cc1	8	46*	-2	-16	0	8	14	-1	-7
O=C1CCC(C(=O)Nc2ccccc2)N1 (stereo unspecified)	-2	-9	-4	17	-1	2	·	·	·
Cc1ccc(Oc2ccc(Oc3ccc(C)cc3)nn2)cc1	6	92*	-3	-13	0	7	89*	3	4
O=C(/C=C/c1cccs1)N1CCN(c2ccc(F)cc2)CC1	5	55*	2	17	-5	22	36	1	7
